Assays:
Format in all cases: functional
Plasmodium falciparum = test: Antimalarial activity against Plasmodium falciparum NF54 infected in human serum at 20 ug/ml after 48 hrs by fluorometric method
Outline: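 Asynchronous P. falciparum NF54 at 1.5–2% parasitemia, 5% hematocrit in RPMI with 10% human serum, exposed 48 h at 37 °C under 90% N2/5% CO2/5% O2 at the stated concentration; parasite DNA stained with ethidium bromide after proteinase K lysis; viability % = (Flu treated − medium)/(Flu untreated − medium) ×100; triplicate.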

MDA-MB-468 = test: Cytotoxicity against human MDA-MB-468 cells after 48 hrs by SRB assay; settings: MDA-MB-468, 48 h
Outline: (§1)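 NCI 60-cell-line screen. Cells preincubated 24 h at 37 °C, 5% CO2; time-zero plates TCA-fixed. Compounds dissolved in DMSO and tested at five concentrations (100, 10, 1.0, 0.1, 0.01 µM) for 48 h continuous exposure. Adherent cells fixed with cold TCA (10% final), then SRB stained; absorbance at 515 nm. GI50, TGI and LC50 calculated from growth relative to time-zero and untreated controls.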

BT-549 = test: Cytotoxicity against human BT549 cells after 48 hrs by SRB assay; settings: BT-549, 48 h; outline: as §1
T47D = test: Cytotoxicity against human T47D cells after 48 hrs by SRB assay
Outline: (§2)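 NCI 60-cell screen. Cells grew 24 h (37 °C, 5% CO2) before compound was added. Compounds were in DMSO and diluted in medium with gentamicin, then tested at five levels (100, 10, 1.0, 0.1, 0.01 µM) with 48 h continuous exposure. Adherent cells were fixed with TCA (10% final) and stained with 0.4% SRB, absorbance read at 515 nm. A time-zero plate was included. LC50 is the concentration giving 50% loss of protein relative to time zero.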

Hs-578T = test: Cytotoxicity against human Hs578T cells after 48 hrs by SRB assay; outline: as §1
MDA-MB-231 = test: Cytotoxicity against human MDA-MB-231 cells after 48 hrs by SRB assay; settings: MDA-MB-231, 48 h; outline: as §1
PC-3 = test: Cytotoxicity against human PC3 cells after 48 hrs by SRB assay; settings: PC-3, 48 h; outline: as §1
SN12C = test: Cytotoxicity against human SN12C cells after 48 hrs by SRB assay; outline: as §1
CAKI-1 = test: Cytotoxicity against human Caki1 cells after 48 hrs by SRB assay; settings: CAKI-1, 48 h; outline: as §1
ACHN = test: Cytotoxicity against human ACHN cells after 48 hrs by SRB assay; outline: as §1
NCI/ADR-RES = test: Cytotoxicity against human NCI/ADR-RES cells after 48 hrs by SRB assay; outline: as §1
IGROV-1 = test: Cytotoxicity against human IGROV1 cells after 48 hrs by SRB assay; settings: IGROV-1, 48 h; outline: as §1
UACC-62 = test: Cytotoxicity against human UACC62 cells after 48 hrs by SRB assay; settings: UACC-62, 48 h; outline: as §2
UACC-257 = test: Cytotoxicity against human UACC257 cells after 48 hrs by SRB assay; settings: UACC-257, 48 h; outline: as §2
SK-MEL-2 = test: Cytotoxicity against human SK-MEL-2 cells after 48 hrs by SRB assay; settings: SK-MEL-2, 48 h; outline: as §1
MDA-MB-435 = test: Cytotoxicity against human MDA-MB-435 cells after 48 hrs by SRB assay; settings: MDA-MB-435, 48 h; outline: as §1
LOX IMVI = test: Cytotoxicity against human LOXIMVI cells after 48 hrs by SRB assay; outline: as §1
SNB-75 = test: Cytotoxicity against human SNB75 cells after 48 hrs by SRB assay; settings: SNB-75, 48 h; outline: as §2
SF-539 = test: Cytotoxicity against human SF539 cells after 48 hrs by SRB assay; settings: SF-539, 48 h; outline: as §1
SF-295 = test: Cytotoxicity against human SF295 cells after 48 hrs by SRB assay; settings: SF-295, 48 h; outline: as §1
SF-268 = test: Cytotoxicity against human SF268 cells after 48 hrs by SRB assay; settings: SF-268, 48 h; outline: as §1
HCT-15 = test: Cytotoxicity against human HCT15 cells after 48 hrs by SRB assay; settings: HCT-15, 48 h; outline: as §1
HT-29 = test: Cytotoxicity against human HT-29 cells after 48 hrs by SRB assay; settings: HT-29, 48 h; outline: as §1
HCT-116 = test: Cytotoxicity against human HCT116 cells after 48 hrs by SRB assay; settings: HCT-116, 48 h; outline: as §1
HCC 2998 = test: Cytotoxicity against human HCC2998 cells after 48 hrs by SRB assay; settings: HCC 2998, 48 h; outline: as §1
NCI-H522 = test: Cytotoxicity against human NCI-H522 cells after 48 hrs by SRB assay; settings: NCI-H522, 48 h; outline: as §1
NCI-H226 = test: Cytotoxicity against human NCI-H226 cells after 48 hrs by SRB assay; settings: NCI-H226, 48 h; outline: as §1
NCI-H23 = test: Cytotoxicity against human NCI-H23 cells after 48 hrs by SRB assay; settings: NCI-H23, 48 h; outline: as §1
HOP-92 = test: Cytotoxicity against human HOP92 cells after 48 hrs by SRB assay; settings: HOP-92, 48 h; outline: as §1
HOP-62 = test: Cytotoxicity against human HOP62 cells after 48 hrs by SRB assay; settings: HOP-62, 48 h; outline: as §1
SR = test: Cytotoxicity against human SR cells after 48 hrs by SRB assay; outline: as §2
RPMI-8226 = test: Cytotoxicity against human RPMI8226 cells after 48 hrs by SRB assay; settings: RPMI-8226, 48 h; outline: as §1
MOLT-4 = test: Cytotoxicity against human MOLT4 cells after 48 hrs by SRB assay; settings: MOLT-4, 48 h; outline: as §1
CCRF-CEM = test: Cytotoxicity against human CCRF-CEM cells after 48 hrs by SRB assay; outline: as §1
[1] = read-out: LC50 (the source's name)

Structure (SMILES): COc1cc(C2CC(c3cccc(Nc4ccnc5cc(Cl)ccc45)c3)=NN2C=O)cc(OC)c1OC (configuration not stated)
- inhibition at 20 µg/mL (Plasmodium falciparum): 24.6%
- GI50 (MDA-MB-468): 300 nM
- LC50 (MDA-MB-468): 23300 nM
- GI50 (BT-549): 390 nM
- LC50 (50% net cell kill vs time zero) (BT-549): 4610 nM
- GI50 (T47D): 650 nM
- LC50 (concentration giving 50% cell kill relative to time zero) (T47D): 69300 nM
- GI50 (Hs-578T): 680 nM
- LC50 (50% net cell kill) (Hs-578T): > 100000 nM
- GI50 (MDA-MB-231): 1600 nM
- LC50 (concentration killing 50% of cells present at time zero) (MDA-MB-231): > 100000 nM
- GI50 (PC-3): 1460 nM
- LC50 (PC-3): > 100000 nM
- GI50 (SN12C): 780 nM
- LC50 (50% net cell kill relative to time zero) (SN12C): > 100000 nM
- GI50 (CAKI-1): 550 nM
- LC50 (CAKI-1): 12100 nM
- GI50 (ACHN): 1270 nM
- CC50 (ACHN; [1]): > 100000 nM
- GI50 (NCI/ADR-RES): 1360 nM
- CC50 (NCI/ADR-RES; [1]): > 100000 nM
- GI50 (IGROV-1): 3290 nM
- LC50 (concentration killing 50% of cells relative to time zero) (IGROV-1): > 100000 nM
- GI50 (UACC-62): 720 nM
- CC50 (UACC-62; [1]): 84000 nM
- GI50 (UACC-257): 1400 nM
- LC50 (UACC-257): > 100000 nM
- GI50 (SK-MEL-2): 730 nM
- LC50 (SK-MEL-2): 50100 nM
- GI50 (MDA-MB-435): 220 nM
- LC50 (MDA-MB-435): > 100000 nM
- GI50 (LOX IMVI): 710 nM
- LC50 (LOX IMVI): > 100000 nM
- GI50 (SNB-75): 380 nM
- LC50 (50% net cell kill) (SNB-75): 51000 nM
- GI50 (SF-539): 810 nM
- CC50 (SF-539; [1]): 55500 nM
- GI50 (SF-295): 380 nM
- LC50 (SF-295): > 100000 nM
- GI50 (SF-268): 2550 nM
- LC50 (SF-268): > 100000 nM
- GI50 (HCT-15): 550 nM
- LC50 (concentration killing 50% of cells relative to time zero) (HCT-15): > 100000 nM
- GI50 (HT-29): 400 nM
- LC50 (HT-29): 4990 nM
- GI50 (HCT-116): 400 nM
- LC50 (HCT-116): 6710 nM
- GI50 (HCC 2998): 2160 nM
- LC50 (HCC 2998): > 100000 nM
- GI50 (NCI-H522): 750 nM
- CC50 (NCI-H522; [1]): > 100000 nM
- GI50 (NCI-H226): 2200 nM
- LC50 (50% lethal concentration) (NCI-H226): > 100000 nM
- GI50 (NCI-H23): 1380 nM
- CC50 (NCI-H23; [1]): > 100000 nM
- GI50 (HOP-92): 2750 nM
- LC50 (concentration killing 50% of cells) (HOP-92): > 100000 nM
- GI50 (HOP-62): 1120 nM
- LC50 (50% lethal concentration) (HOP-62): 66500 nM
- GI50 (SR): 340 nM
- LC50 (SR): > 100000 nM
- GI50 (RPMI-8226): 8830 nM
- LC50 (concentration killing 50% of cells) (RPMI-8226): > 100000 nM
- GI50 (MOLT-4): 590 nM
- LC50 (MOLT-4): > 100000 nM
- GI50 (CCRF-CEM): 650 nM
- LC50 (concentration killing 50% of cells relative to time zero) (CCRF-CEM): > 100000 nM

From ChEMBL document CHEMBL2417469, “Synthesis of novel analogs of 2-pyrazoline obtained from [(7-chloroquinolin-4-yl)amino]chalcones and hydrazine as potential antitumor and antimalarial agents” (Eur J Med Chem, 2013)
